Only some compounds are listed: those with a hit (about 3.1% of all), similar ones and a draw of the others.
PAFAH2 inh: PAFAH2 enzyme inhibitors, primary screen, biochemical, fluorescence polarization, human. Platelet-activating factor acetylhydrolase 2, cytoplasmic (Homo sapiens), Q99487. recombinant PAFAH2, FP-rhodamine activity probe. inhibition, % at 3.39 µM. actives 0.99% (n = 340,000). AID 492956, 2010;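 active = inhibition above the mean over all tested compounds plus 3 SD, cut at about 30% in these data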;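 also: inhibitors block probe labeling of enzyme so polarization drops; 0% = enzyme with DMSO and 100% = wells lacking PAFAH2 protein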
pPAFAH FP inh: pPAFAH enzyme inhibitors, primary screen, biochemical, fluorescence polarization, human. recombinant pPAFAH, FP-rhodamine probe fluorescence polarization. inhibition, % at 3.39 µM. actives 1.5% (n = 330,000);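 active = inhibition above the mean inhibition across the screen plus 3 SD, cut at about 25% in these data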;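 also: inhibitors block binding of the rhodamine activity-based probe so polarization drops; 0% = enzyme with DMSO and 100% = wells lacking pPAFAH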
Apaf-1 inh: inhibitors of human Apaf-1 apoptosome, primary screen, biochemical, DEVD-Rh110 fluorescence, uHTS; inhibition, % at 20 µM; actives 0.71% (n = 330,000); reconstituted apoptosome caspase-3 activity; active = inhibition of at least 40% at 20 µM;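 also: plate controls were DMSO wells for no effect and DEVD-CHO caspase inhibitor wells for full effect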
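System – cell-free apoptosome with Apaf-1, procaspase-3 and caspase-9 · Buffer or medium – pH 7.5 Hepes buffer with CHAPS, BSA, DTT · Also added – cytochrome c with DEVD-Rh110 · Times – 30 min compound preincubation, 50 min activation, room temperature · Technique – Rh110 fluorescence intensity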
PAFAH1B3 FP inh: PAFAH1B3 enzyme inhibitors, primary screen, biochemical, fluorescence polarization, human. recombinant PAFAH1B3, FP-rhodamine probe. actives 0.28% (n = 340,000). inhibition, % at 3.39 µM. Platelet-activating factor acetylhydrolase IB subunit alpha1 (Homo sapiens), Q15102;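 active = inhibition above the screen-wide average of all tested compounds plus 3 SD, cut at about 25% in these data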;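 also: 0% = enzyme with DMSO only and 100% = wells lacking PAFAH1B3 protein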
Target sequence (Q15102 whole entry, looked up): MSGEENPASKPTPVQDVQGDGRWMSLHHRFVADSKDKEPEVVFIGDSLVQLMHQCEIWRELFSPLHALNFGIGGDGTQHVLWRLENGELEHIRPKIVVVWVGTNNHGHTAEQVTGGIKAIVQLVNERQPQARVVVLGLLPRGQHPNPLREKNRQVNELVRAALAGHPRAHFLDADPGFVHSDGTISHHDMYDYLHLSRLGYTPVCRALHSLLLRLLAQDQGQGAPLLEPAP
PAFAH1B2 FP inh: PAFAH1B2 enzyme inhibitors, primary screen, biochemical, fluorescence polarization, human. recombinant PAFAH1B2, FP-rhodamine activity probe. inhibition, % at 3.39 µM. actives 1.2% (n = 340,000);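 active = inhibition above the mean of all tested compounds plus 3 SD, cut at about 24% in these data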;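 also: 0% = enzyme with DMSO and 100% = wells lacking PAFAH1B2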
Target sequence (P68402 whole entry, looked up): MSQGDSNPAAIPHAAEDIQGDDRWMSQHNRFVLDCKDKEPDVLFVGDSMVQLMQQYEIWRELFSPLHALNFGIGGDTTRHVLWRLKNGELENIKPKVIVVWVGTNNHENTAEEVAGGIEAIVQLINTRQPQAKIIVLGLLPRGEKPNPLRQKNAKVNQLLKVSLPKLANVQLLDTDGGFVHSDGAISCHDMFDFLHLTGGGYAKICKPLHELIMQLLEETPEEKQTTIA
PAFAH2 FP conf: PAFAH2 enzyme inhibitors, confirmation, biochemical, fluorescence polarization, human | shares compounds with PAFAH2 inh | recombinant PAFAH2, FP-rhodamine activity probe | inhibition, % at 3.39 µM | actives 65% (n = 2,300) | AID 493030, 2011;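 active = mean inhibition over three repeats above a set limit taken from the earlier primary screen, cut at about 30% in these data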;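 also: inhibitor blocks binding of rhodamine activity probe so polarization falls; 0% = enzyme with DMSO and 100% = wells lacking PAFAH2 protein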
Starred values were filed as active, the others as inactive; · = no result shown.

SMILES	PAFAH2 inh	pPAFAH FP inh	Apaf-1 inh	PAFAH1B3 FP inh	PAFAH1B2 FP inh	PAFAH2 FP conf
Cc1cccc2c(=O)oc(-c3ccccc3Cl)nc12	49*	8	-6	5	4	40*
CN(C)c1ccc(C(=O)OCC(=O)c2ccc[nH]2)cc1	68*	7	-5	2	2	68*
Cc1ccsc1C(=O)NCC(=O)OCc1ccccc1	-2	5	-4	3	-6	·
O=C(COC(=O)c1ccc(NC(=O)C2CC=CCC2C(=O)O)cc1)c1ccccc1 (stereo not drawn)	31*	-1	10	7	8	31*
On1c2c(c3c4nonc4ccc31)CCCC2	·	17	27	·	·	·
Cc1cc(Cl)ccc1OCCCC(=O)Nc1cc(S(=O)(=O)N2CCOCC2)ccc1N1CCOCC1	5	·	·	4	1	·
O=C1c2ccccc2NC(c2ccc(Br)s2)N1O (stereo not drawn)	·	4	-22	·	·	·
O=C(COC(=O)/C=C/c1ccc(Cl)cc1)NC1CC1	52*	6	-6	6	-2	34*
COc1ccc(C(=O)O/N=C(\C)c2nccs2)cc1	67*	2	-8	2	-1	60*
CCCCCCCc1nc2nc(C)c(Br)c(=O)n2[nH]1	38*	20	4	10	13	35*
CN(C(=O)c1ccccc1C(=O)OCC(=O)Nc1cccc(Br)c1)c1ccccc1	76*	2	11	-4	-2	76*
CC(CCc1ccccc1)NC(=O)COC(=O)CC1CC2CCC1C2 (stereo not drawn)	30*	19	16	5	15	20
O=C(COC(=O)/C=C/c1ccc(S(=O)(=O)N2CCOCC2)cc1)Nc1ccccc1F	60*	9	-6	10	6	42*
COc1ccc(OC)c(NC(=O)COC(=O)CCCN=C2NS(=O)(=O)c3ccccc32)c1	3	-1	1	8	1	·
Cc1nn(-c2ccccc2)c(C)c1NC(=O)COC(=O)/C=C/c1ccccc1	39*	6	14	3	1	32*
O=S(=O)(Nc1ccc2c(c1)OCO2)c1ccc(Cl)cc1F	2	1	4	17	14	·
CCOc1ccccc1NC(=O)C1CCCN(S(=O)(=O)c2ccc3c(c2)C(C)(C)C(=O)N3C)C1 (stereo not drawn)	2	1	24	-1	3	·
Cc1ccc(C(=O)OCC(=O)NCCC2=CCCCC2)cc1N	2	9	17	0	6	·
Cc1ccc(C)c(C(=O)C(C)Sc2nc3nn(-c4ccccc4)c(=O)c-3c3n2CCCCC3)c1 (stereo not drawn)	-4	3	25	8	5	·
O=C1CCC(C(=O)N2CCN(c3ccccc3)CC2)CN1CC1CCCCC1 (stereo not drawn)	1	-1	10	7	0	·
Cc1ccc(S(=O)(=O)N2CCCCC2)cc1NC(=O)COC(=O)c1ccc(=O)[nH]c1	56*	3	1	6	-4	52*
Cc1c(CCOC(=O)c2ccc([N+](=O)[O-])cc2)sc[n+]1CC(=O)c1ccccc1	-1	4	10	6	5	·
CCSc1nnc(NC(=O)CCN2C(=O)C3CCCCC3C2=O)s1 (stereo not drawn)	2	-2	-5	6	-1	·
COc1ccc(NC(=O)c2ccc(-c3nn(C)c(=O)c4ccccc34)cc2)cc1	35*	3	-7	19	0	8
C/C(=N\NC(=O)c1nnn(-c2nonc2N)c1CN1CCCCC1)c1ccccc1O	25	-2	12	14	1	·
SMILES	PAFAH2 inh	pPAFAH FP inh	Apaf-1 inh	PAFAH1B3 FP inh	PAFAH1B2 FP inh	PAFAH2 FP conf
CC(C)CCN1C(=O)c2ccc(C(=O)Nc3ccccc3C(=O)O)cc2C1=O	40*	·	7	1	2	20
COc1ccc(C2CC(=O)Oc3c(C(CCN4CCCCC4)c4ccc(N(C)C)cc4)c(OC)cc(OC)c32)cc1 (stereo not drawn)	-1	1	23	-4	2	·
S=c1[nH]nc(-c2ccco2)n1/N=C/C=C/c1ccco1	46*	18	6	18	4	0
COc1cccc2sc(Nc3nnc(-c4ccc(F)cc4)o3)nc12	65*	18	21	15	11	20
Cc1ccc(C(=O)OCC(=O)Nc2ccccc2C(F)(F)F)cc1S(=O)(=O)N1CCCCC1	14	·	20	9	6	·
CN(C)c1ccc(C(=O)OCC(=O)c2cccs2)cc1	71*	3	-8	3	-1	76*
CCOC(=O)c1ccc(NS(=O)(=O)c2cc3c4c(c2)CCN4C(=O)CC3)cc1	7	8	8	8	-1	·
O=C(OCc1nnc(-c2ccccc2)o1)c1ccc2c(c1)OCCO2	75*	10	0	-1	-1	60*
CC(=O)c1cccc(NC(=O)COC(=O)c2ccc3c(c2)OCO3)c1	74*	1	3	-3	-4	71*
O=c1oc(-c2ccccc2NS(=O)(=O)c2ccccc2)nc2ccccc12	77*	-6	12	-1	5	67*
CC1CC(=O)N(CC(=O)NCc2ccc(F)cc2)c2ccccc2S1(=O)=O (stereo not drawn)	1	6	-3	6	2	·
COc1ccc(NC(=O)/C(Cl)=C(/Cl)S(=O)(=O)Cc2ccccc2)cn1	41*	·	·	0	8	19
COc1ccc2c(c1)-c1nc(NC(=O)c3cccs3)sc1CC2	-19	0	7	2	1	·
O=C(CN1c2ccccc2Sc2ccccc21)N/N=C/c1ccc(Cl)cc1Cl	4	1	13	13	-4	·
Cc1ccsc1C(=O)OCC(=O)NC1CC1	33*	0	3	-5	-1	13
Cc1ccc(C(=O)OCC(=O)NC2CCCC(C)C2C)cc1S(=O)(=O)N1CCCCC1 (stereo not drawn)	39*	13	1	9	4	16
O=C1CSC(=S)N1N=Cc1c(O)ccc2ccccc12	42*	·	·	16	6	34*
CCN(C(=O)COC(=O)CCn1c(C)csc1=O)c1c(N)n(Cc2ccccc2)c(=O)[nH]c1=O	-1	2	-7	9	1	·
Cc1ccsc1C(=O)OCc1nc2ccccc2c(=O)[nH]1	38*	2	-8	8	2	26
Cc1cc2cc(CNC(=O)c3ccc(S(=O)(=O)N4CCOCC4)cc3)ccc2n1C	6	10	35	6	6	·
COc1cc(C=c2c3ccccc3n3c2cc(-c2ccccc2)[n+]3C)cc(OC)c1OC	55*	·	·	25	-7	20
